Screening results from PubChem.
APJ antag: APJ receptor antagonism. actives 0.32% (n = 330,000). inhibition, % at 20 µM. CHO-K1 APJ beta-arrestin complementation, luminescence;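 active = inhibition above about 40% at 20 µM, limit read from the data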;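 note: cells challenged with 10 nM apelin-13 agonist together with compound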
DAGLB inh: blocks human DAGLB lipase activity; Q8NCG7; HEK293T DAGLB membrane lysate, EnzChek fluorogenic substrate; inhibition, % at 5.17 µM; actives 0.059% (n = 340,000); AID 504411; in the data active = inhibition above about 34%
CXCR6 inh: blocks human CXCR6 beta-arrestin recruitment; actives 0.36% (n = 360,000); AID 602244; inhibition, % at 20 µM; CHO-K1 PathHunter CXCR6 beta-arrestin, luminescence; in the data active = inhibition above about 34%, passing the limit was not always enough;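 note: antagonist mode with CXCL16 agonist at 10 nM final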
Target sequence (O00574 whole entry, looked up): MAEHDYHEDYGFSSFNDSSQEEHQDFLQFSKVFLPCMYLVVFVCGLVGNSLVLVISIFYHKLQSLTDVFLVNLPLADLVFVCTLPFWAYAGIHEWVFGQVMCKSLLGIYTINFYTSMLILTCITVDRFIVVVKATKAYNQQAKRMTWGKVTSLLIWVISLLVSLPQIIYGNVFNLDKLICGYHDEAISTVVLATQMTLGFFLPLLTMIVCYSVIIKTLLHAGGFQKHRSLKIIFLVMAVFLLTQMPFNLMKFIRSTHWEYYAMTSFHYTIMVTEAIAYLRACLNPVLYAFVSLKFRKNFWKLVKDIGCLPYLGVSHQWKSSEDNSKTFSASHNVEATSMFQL
iPSC survival up: increases survival of single human iPS cells; hiPSC single-cell survival, ATPlite luminescence; 100% = ROCK inhibitor wells, 0% = DMSO; survival enhancement, % at 20 µM; actives 0.044% (n = 360,000); AID 602274; in the data active = survival enhancement above about 18%;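 note: cells exposed to compounds for 16 hours before the ATP read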
CCR6 antag: CCR6 (human) receptor antagonism; AID 493098; inhibition, % at 20 µM; actives 0.49% (n = 340,000); P51684; CHO-K1 CCR6 PathHunter beta-arrestin, luminescence, CCL20-stimulated;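 active = compounds whose inhibition of the agonist-driven luminescence signal at 20 µM reaches about 50%, limit read from the data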;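 note: cells stimulated with CCL20 at 14 nM final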
APJ agonist: agonists of human APJ apelin receptor. P35414. CHO-K1 APJ PathHunter beta-arrestin, luminescence; 0% DMSO wells, 100% apelin. activation, % at 20 µM. actives 0.11% (n = 330,000);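 active = activation more than six SD over the plate average, tested at 20 µM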
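Assay system: CHO-K1 cells stably expressing ProLink-tagged human APJ and arrestin–beta-gal acceptor. Compound dosing: 20 µM single point, 1% DMSO. Times: 16-18 h seeding, 90 min dark compound exposure, 60 min detection. Detection: beta-gal luminescence. Evaluation: APJ–arrestin association signal. Controls: negative DMSO alone, positive Apelin-13 at 10 nM.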
Large screens that a line does not name were inactive. Only some compounds are listed: those with a hit (about 0.86% of all), similar ones and a draw of the others.

CN(C(=O)c1cccc(NC(=O)Cc2ccc(NC(=O)C3CCN(C(=O)c4ccccc4)CC3)cc2)c1)C1CCCC1	none (no result: APJ antag, APJ agonist)
O=C1N[C@@H](Cc2ccccc2)COC(=O)[C@@H](Cc2ccc(F)cc2)C/C=C\C[C@@H]1CC(=O)N(CCO)Cc1ccccc1	none
Cc1ccc([C@@H]2C[C@H]3[C@@H](CN2S(=O)(=O)c2ccc(Cl)cc2)C(=O)C[C@@H](c2ccc(C)cc2)N3S(=O)(=O)c2ccc(Cl)cc2)cc1	iPSC survival up 28 (no result: APJ antag, CCR6 antag, APJ agonist)
O=C1Cc2cc(NS(=O)(=O)c3ccc([N+](=O)[O-])cc3)cc3c2N1CCC3	none
O=C(O)c1ccc(N2C(=O)/C(=C/c3ccc(-c4ccc([N+](=O)[O-])cc4)o3)C=C2c2ccccc2)cc1	CXCR6 inh 45 (no result: CCR6 antag)
O=C(Nc1cc(S(=O)(=O)Nc2ccccc2Cl)ccc1O)c1sc2cc(Cl)ccc2c1Cl	CCR6 antag 75.5
CCOC(=O)CN1C(=O)S/C(=C/c2cccc([N+](=O)[O-])c2O)C1=O	CCR6 antag 56
CC(=O)OCC1OC(n2cc(F)c(=O)[nH]c2=O)C(OC(C)=O)C1OC(C)=O (stereo not drawn)	none
COC(=O)C1NN=C(C(=O)c2ccccc2)C1c1ccccc1 (stereo not drawn)	none
CCN1CCC(O)(C#Cc2ccccc2)CC1	none
COc1ccc(NC(=O)NS(=O)(=O)c2ccc(C)cc2)c(OC)c1	none
CCC1C(=O)C(C)(C)C(=O)OC1c1ccc([N+](=O)[O-])cc1 (stereo not drawn)	none (no result: APJ antag, APJ agonist)
O=C1NC(=O)C2(CCc3ccccc32)N1 (stereo not drawn)	none
CC1=C(c2ccc(F)cc2)[N+](=O)C(C)(C)N1[O-]	none
CCOC(=O)CSC1=NC(=O)/C(=C/c2ccc(Br)cc2)S1	CCR6 antag 59.0
Cc1ccc([C@@H]2C[C@H]3[C@@H](CN2S(=O)(=O)c2ccc(C)cc2)C(=O)C[C@@H](c2ccc(Cl)cc2)N3S(=O)(=O)c2ccc(C)cc2)cc1	none (no result: APJ antag, CCR6 antag, APJ agonist)
CC1=C(C(=O)OC2CCCC2)C(c2ccc(C)o2)C2=C(CC(c3cccs3)CC2=O)N1 (stereo not drawn)	CCR6 antag 58
CCOC(=O)SC1=N/C(=C\c2ccc(N(C)C)cc2)C(=O)S1	CCR6 antag 51
CCOC(=O)C1=NNC(C(=O)c2ccc(Cl)cc2)C1c1ccc(OC)cc1 (stereo not drawn)	APJ antag 65
CCOC(=O)COc1ccc(Br)cc1/C=C1\SC(N)=NC1=O	none
CC1CCN(CC2C(=O)O[C@@H]3C[C@@]4(C)CCC[C@H](C)C4=C[C@H]23)CC(C)(C)C1 (stereo partly drawn)	none
COc1ccc(C(=O)O/N=C2\C(=O)N(C)c3ccccc32)cc1	CCR6 antag 59
CC1=NOC(=O)/C1=C\c1ccc(-c2ccc(Cl)c(C(=O)O)c2)o1	none
O=C1C(F)=CC(COC(c2ccccc2)(c2ccccc2)c2ccccc2)OC1n1cc(F)c(=O)[nH]c1=O (stereo not drawn)	CXCR6 inh 66.7, CCR6 antag 99.0 (no result: APJ antag, APJ agonist)
O=C1/C(=C\c2ccc(Cl)cc2)CCC1CNc1ccc(Cl)cc1 (stereo not drawn)	none (no result: APJ antag, APJ agonist)
CN1C/C(=C/c2cccnc2)C(=O)/C(=C/c2cccnc2)C1	iPSC survival up 24 (no result: APJ antag, APJ agonist)
CCOC(=O)C1Oc2ccccc2C(c2ccc(C)cc2)=C1C(=O)OC (stereo not drawn)	none (no result: APJ antag, APJ agonist)
CC(=O)N1N=C(c2ccccc2)CC1c1cccc([N+](=O)[O-])c1 (stereo not drawn)	none
CCCCCCn1c(SCCN2CCOCC2)nc2c1c(=O)[nH]c(=O)n2C	iPSC survival up 26
Cc1ccc(S(=O)(=O)Nc2ccccc2C(=O)N2CCCCCC2)cc1	none
CN(Cc1ccccc1)S(=O)(=O)c1ccc(NC(=S)NC(=O)C2CCCCC2)cc1	CCR6 antag 51.0
CN(C)C(CNC(=O)C1CCN(S(=O)(=O)c2ccccc2C(F)(F)F)CC1)Cc1ccccc1 (stereo not drawn)	none
O=C1NC(=S)S/C1=C/c1ccc(N2CCOCC2)o1	CCR6 antag 61.6
Cc1ccc(NC(=S)NNc2ccc([N+](=O)[O-])cc2S(=O)(=O)Nc2ccccc2C(=O)O)cc1C	CCR6 antag 68 (no result: APJ antag, APJ agonist)
CCCCCCC[C@@H](C/C=C/CCC(=O)N(C)C/C(=C/Cl)C/C(=C\C(=O)N1CC(OC)=CC1=O)OC)OC	iPSC survival up 34.8
CN(C)CC1CCC/C(=C\c2ccc(OC(=O)c3ccc(Cl)cc3)cc2)C1=O (stereo not drawn)	CCR6 antag 59 (no result: APJ antag, APJ agonist)
O=C(Nc1ccccc1N1CCOCC1)c1ccc(Br)o1	CCR6 antag 50.7
N#CC(C#N)=C1C=CC=CN1/C(=C\c1ccco1)C(=O)c1ccc(Br)cc1	CXCR6 inh 103, CCR6 antag 104 (no result: APJ antag, APJ agonist)
COc1ccc(NS(=O)(=O)c2cc([N+](=O)[O-])ccc2N/N=C/c2c(C)[nH]c3ccccc23)cc1	CCR6 antag 57.7 (no result: APJ antag, APJ agonist)
O=C1C(Nc2ccccc2)=C(N2CCCCC2)C(=O)c2ccccc21	none
Cc1ccc2c(c1)c1ccc3c(c1n2C)C(=O)C=CC3=O	CXCR6 inh 60, CCR6 antag 106
